In ChEMBL document CHEMBL4368909, “Identification of Dihydrofuro[3,4- d]pyrimidine Derivatives as Novel HIV-1 Non-Nucleoside Reverse Transcriptase Inhibitors with Promising Antiviral Activities and Desirable Physicochemical Properties” (J Med Chem, 2019):
Values after ≈ are worked out from the molar mass of the structure shown.

Columns and labels:
[1] = system: Human immunodeficiency virus 1; test: Resistance factor, ratio of EC50 for HIV1 harboring reverse transcriptase K103N mutant to EC50 for wild type HIV1; type: functional
In short: (§1)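 The resistance factor is the EC50 against the mutant strain divided by the EC50 against wild-type HIV-1. Both were measured in MT-4 cells by MTT read-out of protection from virus-induced cytopathicity.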

Cytochrome P450 2C19 = Cytochrome P450 2C19 (Homo sapiens, UniProt P33261); test: Inhibition of CYP2C19 in human liver microsomes using S-mephenytoin as substrate after 10 mins in presence of NADPH; type: ADME
Chain of Cytochrome P450 2C19 (P33261 whole entry): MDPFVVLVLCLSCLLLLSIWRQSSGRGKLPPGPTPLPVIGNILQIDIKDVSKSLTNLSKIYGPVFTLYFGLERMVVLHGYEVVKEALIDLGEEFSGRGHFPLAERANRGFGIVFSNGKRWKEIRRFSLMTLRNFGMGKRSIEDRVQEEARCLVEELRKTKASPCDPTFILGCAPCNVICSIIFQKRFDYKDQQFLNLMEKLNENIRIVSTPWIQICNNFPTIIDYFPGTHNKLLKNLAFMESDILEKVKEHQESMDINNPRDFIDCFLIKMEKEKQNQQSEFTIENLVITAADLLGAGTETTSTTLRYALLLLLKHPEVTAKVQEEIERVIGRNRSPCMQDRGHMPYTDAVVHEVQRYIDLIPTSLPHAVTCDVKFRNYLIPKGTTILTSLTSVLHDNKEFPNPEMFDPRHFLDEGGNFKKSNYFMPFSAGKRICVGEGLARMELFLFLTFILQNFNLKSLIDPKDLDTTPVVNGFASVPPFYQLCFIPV

[2] = Acute toxicity in Kunming mouse assessed as mortality at 800 mg/kg, po measured after 2 weeks; type: organism-based; conditions: in vivo, 336 h
In short: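 Kunming mice received a single intragastric dose of 800 mg/kg. Deaths and behaviour were observed over 2 weeks and compared with a control group.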

[3] = Sub-acute toxicity in Kunming mouse assessed as behavior abnormalities at 50 mg/kg/day, po administered for 2 weeks by hematoxylin and eosin staining-based assay; type: organism-based; conditions: in vivo, 336 h
In short: (§2)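 Mice were dosed orally at 50 mg/kg/day for 2 weeks and observed for behavioural abnormalities during treatment. Organs were then examined by hematoxylin–eosin staining.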

[4] = Cmax in Wistar rat at 2 mg/kg, iv by LC-MS/MS analysis; type: ADME, organism-based; parameters: dose 2 mg/kg, route intravenous; conditions: in vivo
In short: (§3)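 Male/unspecified Wistar rats given one dose, 2 mg/kg intravenously or 20 mg/kg orally; plasma concentration–time profiles followed; PK parameters reported as mean ± SD, n = 5.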

[5] = AUC (0 to infinity) in Wistar rat at 2 mg/kg, iv by LC-MS/MS analysis; type: ADME, organism-based; parameters: dose 2 mg/kg, time infinity, route intravenous; conditions: in vivo; in short: as §3
[6] = system: Human immunodeficiency virus 1; test: Antiviral activity against HIV1 harboring reverse transcriptase L100I mutant infected in human MT4 cells assessed as reduction in virus-induced cytopathic effect after 5 days by MTT assay; type: functional, organism-based; conditions: Human immunodeficiency virus 1, MT4, 120 h
[7] = Aqueous solubility of the compound at pH at 2 by HPLC analysis; type: physicochemical; conditions: buffer, pH 2
In short: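 Aqueous solubility read by HPLC in buffer at pH 2.0, 7.0 or 7.4.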

[8] = Aqueous solubility of the compound in FASSIF by HPLC analysis; type: physicochemical; conditions: simulated gi fluid
In short: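 Solubility read by HPLC in fasted state simulated intestinal fluid (FaSSIF).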

[9] = Protein binding in human plasma at 2 uM after 5 hrs by LC/MS analysis; type: ADME, cell-free; conditions: read-out: PPB (converted)
[10] = target: Human immunodeficiency virus type 1 reverse transcriptase (Human immunodeficiency virus 1, UniProt Q72547); test: Inhibition of recombinant HIV1 reverse transcriptase using (DIG)-dUTP and biotin-labeled dNTPs as substrate after 1 hr by ELISA
[11] = Cmax in Wistar rat at 20 mg/kg, po by LC-MS/MS analysis; type: ADME, organism-based; parameters: dose 20 mg/kg, route oral; conditions: in vivo; in short: as §3
[12] = Protein binding in rat plasma assessed as recovery rate at 2 uM after 5 hrs by LC/MS analysis; type: ADME, cell-free
[13] = system: Human immunodeficiency virus 1; test: Antiviral activity against HIV1 RES056 infected in human MT4 cells assessed as reduction in virus-induced cytopathic effect after 5 days by MTT assay; type: functional, organism-based; conditions: Human immunodeficiency virus 1, RES056, MT4, 120 h
[14] = AUCt in Wistar rat at 2 mg/kg, iv by LC-MS/MS analysis; type: ADME, organism-based; conditions: in vivo; in short: as §3
[15] = system: Human immunodeficiency virus 2; test: Antiviral activity against HIV2 ROD infected in human MT4 cells assessed as reduction in virus-induced cytopathic effect after 5 days by MTT assay; conditions: Human immunodeficiency virus 2, ISOLATE ROD, MT4, 120 h
[16] = system: Human immunodeficiency virus 1; test: Resistance factor, ratio of EC50 for HIV1 harboring reverse transcriptase F227L/V106A double mutant to EC50 for wild type HIV1; type: functional; in short: as §1
[17] = Sub-acute toxicity in Kunming mouse assessed as effect on liver at 50 mg/kg/day, po administered for 2 weeks by hematoxylin and eosin staining-based assay; type: organism-based; conditions: in vivo, 336 h; in short: as §2

For Cc1cc(C#N)cc(C)c1Oc1nc(NC2CCN(Cc3ccc(C(N)=O)cc3)CC2)nc2c1COC2, the “Ratio EC50” value [1] was 0.6, the IC50 (Cytochrome P450 2C19) was greater than 50 µM and the Activity [2] was “Non-Toxic”. The Activity [3] was “Non-Toxic”, the Cmax [4] was 0.46 µg/mL and the AUC(0-inf) [5] was 0.543 µg·h/mL. The EC50 [6] was 0.0024 µM, the solubility [7] was 0.198 mg/mL (≈ 397 µM) and the solubility [8] was 0.0325 mg/mL (≈ 65.2 µM). It also gave a fraction unbound at 5 h, 2 µM [9] of 0.07, an IC50 [10] of 0.051 µM and a Cmax [11] of 0.4 µg/mL. The Drug recovery [12] was 77.9%, the EC50 [13] was 0.0415 µM and the AUC(0-t) [14] was 0.5 µg·h/mL. The EC50 [15] was 12.7 µM, the “Ratio EC50” value [16] was 11.9 and the Activity [17] was “Non-Toxic”.
